From ChEMBL document CHEMBL1146219, “Synthesis and evaluation of novel radioiodinated benzamides for malignant melanoma” (J Med Chem, 2007)

Key:
[1] = system: Brain; assay: Biodistribution in brain of B16F0 tumor bearing C57BL/6J mouse at 0.37-0.74 MBq, iv after 24 hrs; assay type: ADME, organism-based; conditions: in vivo
How it was run: (§1)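 Female C57BL/6J mice (15-18 g) were given B16F0 cells subcutaneously in the left flank (0.1 mL of 3 × 10⁶ viable cells/mL in Ca²⁺/Mg²⁺-free PBS) at 6-7 weeks and used after ten days. [¹²³I]benzamide (0.37-0.74 MBq, 100 µL, saline) was injected via the tail vein. Groups of n = 5 were killed by CO₂ and cervical dislocation. Organs were weighed and γ-counted, and the carcass was counted too.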

[2] = system: Heart; assay: Biodistribution in heart of B16F0 tumor bearing C57BL/6J mouse at 0.37-0.74 MBq, iv after 24 hrs; assay type: ADME, organism-based; conditions: in vivo; how it was run: as §1
[3] = Biodistribution in melanoma of B16F0 tumor bearing C57BL/6J mouse at 0.37-0.74 MBq, iv after 24 hrs; assay type: ADME, organism-based, B16-F0; conditions: in vivo; how it was run: as §1
[4] = system: Brain; assay: Biodistribution in brain of B16F0 tumor bearing C57BL/6J mouse at 0.37-0.74 MBq, iv after 1 hr; assay type: ADME, organism-based; conditions: in vivo; how it was run: as §1
[5] = system: Lung; assay: Biodistribution in lung of B16F0 tumor bearing C57BL/6J mouse at 0.37-0.74 MBq, iv after 6 hrs; assay type: ADME, organism-based; conditions: in vivo; how it was run: as §1
[6] = system: Liver; assay: Biodistribution in liver of B16F0 tumor bearing C57BL/6J mouse at 0.37-0.74 MBq, iv after 24 hrs; assay type: ADME, organism-based; conditions: in vivo; how it was run: as §1
[7] = system: Heart; assay: Biodistribution in heart of B16F0 tumor bearing C57BL/6J mouse at 0.37-0.74 MBq, iv after 1 hr; assay type: ADME, organism-based; conditions: in vivo; how it was run: as §1
[8] = system: Liver; assay: Biodistribution in liver of B16F0 tumor bearing C57BL/6J mouse at 0.37-0.74 MBq, iv after 1 hr; assay type: ADME, organism-based; conditions: in vivo; how it was run: as §1
[9] = system: Lung; assay: Biodistribution in lung of B16F0 tumor bearing C57BL/6J mouse at 0.37-0.74 MBq, iv after 24 hrs; assay type: ADME, organism-based; conditions: in vivo; how it was run: as §1
[10] = system: Blood; assay: Biodistribution in blood of B16F0 tumor bearing C57BL/6J mouse at 0.37-0.74 MBq, iv after 6 hrs; assay type: ADME, organism-based; conditions: in vivo; how it was run: as §1
[11] = system: Liver; assay: Biodistribution in liver of B16F0 tumor bearing C57BL/6J mouse at 0.37-0.74 MBq, iv after 6 hrs; assay type: ADME, organism-based; conditions: in vivo; how it was run: as §1
[12] = system: Blood; assay: Biodistribution in blood of B16F0 tumor bearing C57BL/6J mouse at 0.37-0.74 MBq, iv after 1 hr; assay type: ADME, organism-based; conditions: in vivo; how it was run: as §1
[13] = Biodistribution in melanoma of B16F0 tumor bearing C57BL/6J mouse at 0.37-0.74 MBq, iv after 1 hr; assay type: ADME, organism-based, B16-F0; conditions: in vivo; how it was run: as §1
[14] = system: Blood; assay: Biodistribution in blood of B16F0 tumor bearing C57BL/6J mouse at 0.37-0.74 MBq, iv after 24 hrs; assay type: ADME, organism-based; conditions: in vivo; how it was run: as §1
[15] = system: Kidney; assay: Biodistribution in kidney of B16F0 tumor bearing C57BL/6J mouse at 0.37-0.74 MBq, iv after 6 hrs; assay type: ADME, organism-based; conditions: in vivo; how it was run: as §1
[16] = system: Brain; assay: Biodistribution in brain of B16F0 tumor bearing C57BL/6J mouse at 0.37-0.74 MBq, iv after 6 hrs; assay type: ADME, organism-based; conditions: in vivo; how it was run: as §1
[17] = system: Kidney; assay: Biodistribution in kidney of B16F0 tumor bearing C57BL/6J mouse at 0.37-0.74 MBq, iv after 1 hr; assay type: ADME, organism-based; conditions: in vivo; how it was run: as §1
[18] = Biodistribution in melanoma of B16F0 tumor bearing C57BL/6J mouse at 0.37-0.74 MBq, iv after 6 hrs; assay type: ADME, organism-based, B16-F0; conditions: in vivo
How it was run: (§2)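 Female C57BL/6J mice (15-18 g) carrying s.c. B16F0 flank tumors (0.1 mL of 3 × 10⁶ viable cells per mL in Ca²⁺/Mg²⁺-free PBS, inoculated at 6-7 weeks, used 10 days later). [¹²³I]tracer 0.37-0.74 MBq in saline, 100 µL, tail-vein i.v. Groups of n = 5 killed at 1-72 h. Organs weighed and γ-counted, carcass activity also counted, values as %ID/g.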

[19] = system: Lung; assay: Biodistribution in lung of B16F0 tumor bearing C57BL/6J mouse at 0.37-0.74 MBq, iv after 1 hr; assay type: ADME, organism-based; conditions: in vivo; how it was run: as §1
[20] = system: Kidney; assay: Biodistribution in kidney of B16F0 tumor bearing C57BL/6J mouse at 0.37-0.74 MBq, iv after 24 hrs; assay type: ADME, organism-based; conditions: in vivo; how it was run: as §1
[21] = system: Heart; assay: Biodistribution in heart of B16F0 tumor bearing C57BL/6J mouse at 0.37-0.74 MBq, iv after 6 hrs; assay type: ADME, organism-based; conditions: in vivo; how it was run: as §1
[22] = system: Blood; assay: Biodistribution in blood of B16F0 tumor bearing C57BL/6J mouse at 0.37-0.74 MBq, iv after 72 hrs; assay type: ADME, organism-based; conditions: in vivo; how it was run: as §1
[23] = system: Kidney; assay: Biodistribution in kidney of B16F0 tumor bearing C57BL/6J mouse at 0.37-0.74 MBq, iv after 72 hrs; assay type: ADME, organism-based; conditions: in vivo; how it was run: as §1
[24] = system: Heart; assay: Biodistribution in heart of B16F0 tumor bearing C57BL/6J mouse at 0.37-0.74 MBq, iv after 72 hrs; assay type: ADME, organism-based; conditions: in vivo; how it was run: as §1
[25] = system: Kidney; assay: Biodistribution in kidney of B16F0 tumor bearing C57BL/6J mouse at 0.37-0.74 MBq, iv after 48 hrs; assay type: ADME, organism-based; conditions: in vivo; how it was run: as §1
[26] = Biodistribution in melanoma of B16F0 tumor bearing C57BL/6J mouse at 0.37-0.74 MBq, iv after 48 hrs; assay type: ADME, organism-based, B16-F0; conditions: in vivo; how it was run: as §1
[27] = system: Heart; assay: Biodistribution in heart of B16F0 tumor bearing C57BL/6J mouse at 0.37-0.74 MBq, iv after 48 hrs; assay type: ADME, organism-based; conditions: in vivo; how it was run: as §1
[28] = system: Liver; assay: Biodistribution in liver of B16F0 tumor bearing C57BL/6J mouse at 0.37-0.74 MBq, iv after 48 hrs; assay type: ADME, organism-based; conditions: in vivo; how it was run: as §1
[29] = Biodistribution in melanoma of B16F0 tumor bearing C57BL/6J mouse at 0.37-0.74 MBq, iv after 72 hrs; assay type: ADME, organism-based, B16-F0; conditions: in vivo; how it was run: as §2
[30] = system: Lung; assay: Biodistribution in lung of B16F0 tumor bearing C57BL/6J mouse at 0.37-0.74 MBq, iv after 48 hrs; assay type: ADME, organism-based; conditions: in vivo; how it was run: as §1
[31] = system: Brain; assay: Biodistribution in brain of B16F0 tumor bearing C57BL/6J mouse at 0.37-0.74 MBq, iv after 48 hrs; assay type: ADME, organism-based; conditions: in vivo; how it was run: as §1
[32] = system: Liver; assay: Biodistribution in liver of B16F0 tumor bearing C57BL/6J mouse at 0.37-0.74 MBq, iv after 72 hrs; assay type: ADME, organism-based; conditions: in vivo; how it was run: as §1
[33] = system: Blood; assay: Biodistribution in blood of B16F0 tumor bearing C57BL/6J mouse at 0.37-0.74 MBq, iv after 48 hrs; assay type: ADME, organism-based; conditions: in vivo; how it was run: as §1
[34] = target: Sigma non-opioid intracellular receptor 1 (Cavia porcellus, UniProt Q60492); assay: Displacement of [3H](+)-pentazocine from sigma 1 receptor in guinea pig brain membrane; assay type: cell membranes
Sigma non-opioid intracellular receptor 1, sequence (Q60492 whole entry): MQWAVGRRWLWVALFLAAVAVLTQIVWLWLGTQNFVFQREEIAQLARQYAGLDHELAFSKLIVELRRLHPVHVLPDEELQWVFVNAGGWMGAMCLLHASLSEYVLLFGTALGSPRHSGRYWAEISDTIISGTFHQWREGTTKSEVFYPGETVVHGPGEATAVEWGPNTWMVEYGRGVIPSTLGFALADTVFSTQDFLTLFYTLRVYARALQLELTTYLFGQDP
How it was run: (§3)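 Guinea pig brain membranes, incubated in duplicate for 2 h at 25 °C in Tris-HCl pH 8.0. Benzamide 10⁻¹⁰ to […] against 2 nM [³H]-(+)-pentazocine (σ₁) or 2 nM [³H]DTG plus 100 nM (+)-pentazocine (σ₂). Nonspecific binding defined with 1 µM haloperidol. GF/B filtration, bound activity by β-scintillation counting, giving IC50 then Ki. Full curves run only where 10⁻⁵ M inhibited >90%.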

[35] = Displacement of [3H]DTG from sigma 2 receptor in guinea pig brain membrane; assay type: cell membranes, Cavia porcellus; how it was run: as §3
[36] = Lipophilicity, log P at pH 7.5; assay type: physicochemical; conditions: buffer

O=C(NCCCCN1CC2CCC1C2)c1ccc([123I])cc1 (centres undefined)
Drug uptake [1]: 0.01 % ID/g
Drug uptake [2]: 0.13 % ID/g
Drug uptake [3]: 3.4 % ID/g
Drug uptake [4]: 0.1 % ID/g
Drug uptake [5]: 2.1 % ID/g
Drug uptake [6]: 3.5 % ID/g
Drug uptake [7]: 1.05 % ID/g
Drug uptake [8]: 43.2 % ID/g
Drug uptake [9]: 0.4 % ID/g
Drug uptake [10]: 0.24 % ID/g
Drug uptake [11]: 27 % ID/g
Drug uptake [12]: 0.48 % ID/g
Drug uptake [13]: 3.8 % ID/g
Drug uptake [14]: 0.03 % ID/g
Drug uptake [15]: 4.9 % ID/g
Drug uptake [16]: 0.06 % ID/g
Drug uptake [17]: 15.2 % ID/g
Drug uptake [18]: 3.5 % ID/g
Drug uptake [19]: 6.9 % ID/g
Drug uptake [20]: 0.59 % ID/g
Drug uptake [21]: 0.44 % ID/g

COc1cc(NC(C)=O)c([123I])cc1C(=O)NCCCCN(C)C(C)C
Drug uptake [1]: 0.07 % ID/g
Drug uptake [2]: 0.07 % ID/g
Drug uptake [3]: 3.7 % ID/g
Drug uptake [4]: 0.07 % ID/g
Drug uptake [5]: 0.5 % ID/g
Drug uptake [6]: 0.42 % ID/g
Drug uptake [7]: 0.84 % ID/g
Drug uptake [8]: 9.5 % ID/g
Drug uptake [9]: 0.06 % ID/g
Drug uptake [10]: 0.68 % ID/g
Drug uptake [11]: 1.5 % ID/g
Drug uptake [12]: 1.3 % ID/g
Drug uptake [13]: 5.5 % ID/g
Drug uptake [14]: 0.02 % ID/g
Drug uptake [15]: 0.69 % ID/g
Drug uptake [16]: 0.03 % ID/g
Drug uptake [17]: 5.7 % ID/g
Drug uptake [18]: 6 % ID/g
Drug uptake [19]: 1.5 % ID/g
Drug uptake [20]: 0.06 % ID/g
Drug uptake [21]: 0.3 % ID/g

CCN(CC)CCNC(=O)c1cc([123I])c(NC(C)=O)cc1OC
Drug uptake [1]: 0.01 % ID/g
Drug uptake [2]: 0.12 % ID/g
Drug uptake [3]: 5.2 % ID/g
Drug uptake [4]: 0.13 % ID/g
Drug uptake [22]: 0.06 % ID/g
Drug uptake [5]: 0.4 % ID/g
Drug uptake [6]: 1.1 % ID/g
Drug uptake [23]: 0.06 % ID/g
Drug uptake [24]: 0.18 % ID/g
Drug uptake [25]: 0.04 % ID/g
Drug uptake [26]: 3.4 % ID/g
Drug uptake [7]: 0.79 % ID/g
Drug uptake [8]: 9 % ID/g
Drug uptake [9]: 0.09 % ID/g
Drug uptake [10]: 0.35 % ID/g
Drug uptake [27]: 0.07 % ID/g
Drug uptake [11]: 2.3 % ID/g
Drug uptake [12]: 0.98 % ID/g
Drug uptake [13]: 9.6 % ID/g
Drug uptake [28]: 0.51 % ID/g
Drug uptake [14]: 0.08 % ID/g
Drug uptake [29]: 2.2 % ID/g
Drug uptake [30]: 0.07 % ID/g
Drug uptake [31]: 0.01 % ID/g
Drug uptake [15]: 0.44 % ID/g
Drug uptake [32]: 0.28 % ID/g
Drug uptake [16]: 0.02 % ID/g
Drug uptake [17]: 2.3 % ID/g
Drug uptake [33]: 0.03 % ID/g
Drug uptake [18]: 8.5 % ID/g
Drug uptake [19]: 1.3 % ID/g
Drug uptake [20]: 0.08 % ID/g
Drug uptake [21]: 0.31 % ID/g

O=C(NC1CCN(CCO)CC1)c1ccc([123I])cc1
Drug uptake [1]: 0.15 % ID/g
Drug uptake [2]: 0.49 % ID/g
Drug uptake [3]: 9.2 % ID/g
Drug uptake [4]: 1 % ID/g
Drug uptake [5]: 4.7 % ID/g
Drug uptake [6]: 5.4 % ID/g
Drug uptake [7]: 3.1 % ID/g
Drug uptake [8]: 17.1 % ID/g
Drug uptake [9]: 1.44 % ID/g
Drug uptake [10]: 0.21 % ID/g
Drug uptake [11]: 9.2 % ID/g
Drug uptake [12]: 1 % ID/g
Drug uptake [13]: 5.9 % ID/g
Drug uptake [14]: 0.04 % ID/g
Drug uptake [15]: 3.2 % ID/g
Drug uptake [16]: 0.46 % ID/g
Drug uptake [17]: 10.6 % ID/g
Drug uptake [18]: 11.7 % ID/g
Drug uptake [19]: 17.8 % ID/g
Drug uptake [20]: 1.2 % ID/g
Drug uptake [21]: 0.93 % ID/g

CCCN(CCC)CCCCNC(=O)c1ccc(I)cc1
Ki [34]: 1300 nM
Ki [35]: 1000 nM
logD [36]: 2.46
